In ChEMBL document CHEMBL4007460, “17β-Hydroxywithanolides as Sensitizers of Renal Carcinoma Cells to Tumor Necrosis Factor-α Related Apoptosis Inducing Ligand (TRAIL) Mediated Apoptosis: Structure-Activity Relationships” (J Med Chem, 2017):
Calls of active or inactive are those of the source. No cut-off for these calls is given here.

What was measured:
ACHN [1] = test: Sensitization of TRAIL-induced apoptosis in human ACHN cells assessed as reduction in cell viability preincubated for 2 hrs followed by addition of TRAIL measured after 18 hrs by MTS assay; assay type: functional, cell-based
Outline: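 ACHN cells were seeded at 5000/well and rested overnight at 37 °C, in RPMI with 5% FCS, glutamine, NEAA, pyruvate, HEPES and 2-mercaptoethanol. Compound pretreatment ran 2 h, then TRAIL was added to 50 ng/mL for 18 h at 37 °C. Viability was read by MTS (2 h, A490). IC50 values (cell number reduced 50%) came from dose-response curves; triplicates, at least 3 independent experiments, ± SD.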

ACHN [2] = test: Reduction cFLIP level in human ACHN cells at 500 nM after 18 hrs by Western blot analysis; assay type: functional, cell-based
Outline: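 ACHN cells (RPMI, 5% FBS) plated 1.5×10^6/well, grown overnight at 37 °C, then exposed to compound at 500 nM for 18 h. Lysed in RIPA with protease/phosphatase inhibitors and zVAD-FMK; 20 μg protein per lane immunoblotted with anti-FLIP (7F10); GAPDH as loading control.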

[3] = Glutathione reactivity in DMSO assessed as formation of MIchael adduct with GSH at pH 7.4 after 24 hrs in presence of NAC by HPLC method
Outline: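 Withanolide (2.12 μM in DMSO, 0.5 mL) mixed with equal volume of 4.24 μM GSH or NAC solution at pH 7.4, 37 °C. Aliquots taken at 0, 0.5, 2, 4, 8, 24 h, stored −80 °C; unreacted withanolide quantified by C18 HPLC (H2O with 40 mM NH4OAc–MeOH gradient, UV 230 nm) using peak area.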

ACHN [4] = test: Cytotoxicity in human ACHN cells assessed as reduce cell number after 48 hrs by MTS assay; assay type: cell-based
Outline: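 ACHN cells exposed to compound for 48 h at 37 °C; viable cell number by MTS read-out. Triplicate determinations; IC50 (concentration reducing cell number by 50%) from 3 independent experiments, ± SD.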

Compound	IC50 (ACHN [1]) [µM]	also measured
CC1=C(C)C(=O)O[C@@H]([C@](C)(O)[C@]2(O)CC[C@@]3(O)[C@@H]4C[C@H]5O[C@]56C(=O)C=CC(=O)[C@]6(C)[C@H]4CC[C@]23C)C1	> 4	–
CC(=O)OC[C@]12CC[C@H]3[C@@H](CC=C4C[C@@H](OS(=O)(=O)O)CC(=O)[C@@]43C)[C@]1(O)[C@@H](OC(C)=O)C[C@@]2(O)[C@@](C)(O)[C@H]1CC(C)=C(C)C(=O)O1	> 4	–
CC(=O)O[C@H]1C=CC(=O)[C@]2(C)[C@H]3CC[C@]4(C)[C@](O)([C@@](C)(O)[C@H]5CC(C)=C(C)C(=O)O5)CC[C@@]4(O)[C@@H]3C[C@H]3O[C@]132	0.076	Activity (ACHN [2]): Active; Activity [3]: Active; Activity (ACHN [4]): Toxic
CC1=C(C)C(=O)O[C@@H]([C@](C)(O)[C@]2(O)CC[C@@]3(O)[C@@H]4C[C@H]5O[C@]56CC=CC(=O)[C@]6(C)[C@H]4CC[C@]23CO)C1	1.95	–
CC(=O)OC[C@]12CC[C@H]3[C@@H](C[C@H]4O[C@]45CCCC(=O)[C@]35C)[C@]1(O)CC[C@@]2(O)[C@@](C)(O)[C@H]1CC(C)=C(C)C(=O)O1	> 4	–
CC1=C(C)C(=O)O[C@@H]([C@](C)(O)[C@]2(O)CC[C@@]3(O)[C@@H]4CC=C5C(=O)C=CC(=O)[C@]5(C)[C@H]4CC[C@]23C)C1	0.168	–
CC(=O)OC[C@]12CC[C@H]3[C@@H](CC=C4CC=CC(=O)[C@@]43C)[C@]1(O)[C@@H](OC(C)=O)C[C@@]2(O)[C@@](C)(O)[C@H]1CC(C)=C(C)C(=O)O1	> 4	–
CC(=O)OC[C@]12CC[C@H]3[C@@H](C[C@@H]4O[C@@]45CC=CC(=O)[C@]35C)[C@]1(O)[C@@H](OC(C)=O)C[C@@]2(O)[C@@](C)(O)[C@H]1CC(C)=C(C)C(=O)O1	> 4	–
CC(=O)OC[C@]12CC[C@H]3[C@@H](C[C@H]4O[C@]45C[C@@H](n4ccnc4)CC(=O)[C@]35C)[C@]1(O)CC[C@@]2(O)[C@@](C)(O)[C@H]1CC(C)=C(C)C(=O)O1	0.164	–
CC(=O)O[C@@H]1C=CC(=O)[C@]2(C)[C@H]3CC[C@]4(C)[C@](O)([C@@](C)(O)[C@H]5CC(C)=C(C)C(=O)O5)CC[C@@]4(O)[C@@H]3C[C@H]3O[C@]132	0.09	Activity [3]: Active; Activity (ACHN [4]): Toxic
CC1=C(C)C(=O)O[C@@H]([C@](C)(O)[C@]2(O)CC[C@@]3(O)[C@@H]4C[C@H]5O[C@]56[C@@H](OC(=O)n5ccnc5)C=CC(=O)[C@]6(C)[C@H]4CC[C@]23C)C1	0.233	–
CC(=O)OC[C@]12CC[C@H]3[C@@H](C[C@@H]4O[C@@]45CC=CC(=O)[C@]35C)[C@]1(O)[C@@H](O)C[C@@]2(O)[C@@](C)(O)[C@H]1CC(C)=C(C)C(=O)O1	1.65	–
CC(=O)OC[C@]12CC[C@H]3[C@@H](CC=C4CC=CC(=O)[C@@]43C)[C@]1(O)[C@@H](O)C[C@@]2(O)[C@@](C)(O)[C@H]1CC(C)=C(C)C(=O)O1	> 4	–
CC(=O)OC[C@]12CC[C@H]3[C@@H](C[C@H]4O[C@]45CC=CC(=O)[C@]35C)[C@]1(O)[C@@H](OC(C)=O)C[C@@]2(O)[C@@](C)(O)[C@H]1CC(C)=C(C)C(=O)O1	> 4	–
CO[C@H]1CC(=O)[C@]2(C)[C@H]3CC[C@]4(COC(C)=O)[C@](O)([C@@](C)(O)[C@H]5CC(C)=C(C)C(=O)O5)CC[C@@]4(O)[C@@H]3C[C@H]3O[C@]32C1	> 4	–
CC1=C(C)C(=O)O[C@@H]([C@](C)(O)[C@]2(O)CC[C@@]3(O)[C@@H]4C[C@H]5O[C@]56CCCC(=O)[C@]6(C)[C@H]4CC[C@]23CO)C1	> 4	–

Compound	IC50 (ACHN [1]) [µM]	also measured
CC(=O)OC[C@]12CC[C@H]3[C@@H](CC=C4CC=CC(=O)[C@@]43C)[C@]1(O)[C@@H](OC(C)=O)C[C@@]2(O)[C@@](C)(O)[C@H]1CC(C)=C(CO)C(=O)O1	> 4	–
CC(=O)OC[C@]12CC[C@H]3[C@@H](CC=C4CC=CC(=O)[C@@]43C)[C@]1(O)[C@@H](OC(C)=O)C[C@@]2(O)[C@@](C)(O)[C@H]1CC(C)=C(CO[C@@H]2O[C@H](CO)[C@@H](O)[C@H](O)[C@H]2O)C(=O)O1	> 4	–
COC(=O)O[C@H]1C=CC(=O)[C@]2(C)[C@H]3CC[C@]4(C)[C@](O)([C@@](C)(O)[C@H]5CC(C)=C(C)C(=O)O5)CC[C@@]4(O)[C@@H]3C[C@H]3O[C@]132	0.111	Activity (ACHN [2]): Active; Activity [3]: Active; Activity (ACHN [4]): Toxic
CC(=O)OC[C@]12CC[C@H]3[C@@H](C[C@H]4O[C@]45C[C@@H](N=[N+]=[N-])CC(=O)[C@]35C)[C@]1(O)CC[C@@]2(O)[C@@](C)(O)[C@H]1CC(C)=C(C)C(=O)O1	0.251	–
CC1=C(C)C(=O)O[C@@H]([C@](C)(O)[C@]2(O)CC[C@@]3(O)[C@@H]4C[C@H]5O[C@]56[C@@H](O)C=CC(=O)[C@]6(C)[C@H]4CC[C@]23C)C1	0.563	Activity [3]: Active; Activity (ACHN [4]): Toxic
CC(=O)OC[C@]12CC[C@H]3[C@@H](C[C@@H]4O[C@@]45CC=CC(=O)[C@]35C)[C@]1(O)CC[C@@]2(O)[C@@](C)(O)[C@H]1CC(C)=C(C)C(=O)O1	> 4	Activity [3]: inactive
CC(=O)OC[C@]12CC[C@H]3[C@@H](CC=C4CC=CC(=O)[C@@]43C)[C@]1(O)[C@@H](OC(C)=O)C[C@@]2(O)[C@@](C)(O)[C@H]1CC(CO[C@@H]2O[C@H](CO)[C@@H](O)[C@H](O)[C@H]2O)=C(C)C(=O)O1	> 4	–
CC(=O)OC[C@]12CC[C@H]3[C@@H](CC=C4C[C@@H](OS(=O)(=O)O)CC(=O)[C@@]43C)[C@]1(O)CC[C@@]2(O)[C@@](C)(O)[C@H]1CC(C)=C(C)C(=O)O1	> 4	–
CC(=O)OC[C@]12CC[C@H]3[C@@H](CC=C4CC=CC(=O)[C@@]43C)[C@]1(O)[C@@H](OC(C)=O)C[C@@]2(O)[C@@](C)(O)[C@H]1CC(CO)=C(C)C(=O)O1	> 4	–
CC1=C(C)C(=O)O[C@@H]([C@](C)(O)[C@]2(O)CC[C@@]3(O)[C@@H]4C[C@H]5O[C@]56[C@@H](O)[C@@H](N=[N+]=[N-])CC(=O)[C@]6(C)[C@H]4CC[C@]23C)C1	1.8	–
CC1=C(C)C(=O)O[C@@H]([C@](C)(O)[C@]2(O)CC[C@@]3(O)[C@@H]4CC=C5[C@H](O)C=CC(=O)[C@]5(C)[C@H]4CC[C@]23C)C1	0.284	–
CC(=O)OC[C@]12CC[C@H]3[C@@H](C[C@H]4O[C@]45CC=CC(=O)[C@]35C)[C@]1(O)[C@@H](O)C[C@@]2(O)[C@@](C)(O)[C@H]1CC(C)=C(C)C(=O)O1	> 4	–
CC(=O)OC[C@]12CC[C@H]3[C@@H](C[C@H]4O[C@]45CC=CC(=O)[C@]35C)[C@]1(O)CC[C@@]2(O)[C@@](C)(O)[C@H]1C[C@]2(C)O[C@]2(C)C(=O)O1	1.25	–
CC(=O)OC[C@]12CC[C@H]3[C@@H](CC=C4CC=CC(=O)[C@@]43C)[C@]1(O)CC[C@@]2(O)[C@@](C)(O)[C@H]1CC(C)=C(C)C(=O)O1	0.564	–
CC(=O)OCC1=C(C)C(=O)O[C@@H]([C@](C)(O)[C@]2(O)C[C@H](OC(C)=O)[C@@]3(O)[C@@H]4CC=C5CC=CC(=O)[C@]5(C)[C@H]4CC[C@@]32COC(C)=O)C1	> 4	–
